Screening data deposited in PubChem by Johns Hopkins Ion Channel Center.
Kir21 block: Kir2.1 (mouse) channel inhibition. B-score at 10 µM. HEK293-Kir2.1, FluxOR thallium flux fluorescence; stronger effect = lower value. 310,000 compounds, 0.85% hits;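 active means fluorescence ratio B-score at or below minus 3 SD of library scores, with starting-brightness B-score within 2 SD, cut at about -4.2 in these data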;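 further: channel flux triggered by added potassium and thallium sulfate stimulus; B-score of peak minus minimum fluorescence over baseline after thallium stimulus; more negative B-score means stronger Kir2.1 block with less thallium influx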
KCNK3 block: human KCNK3 channel inhibition, primary screen; O14649; CHO-KCNK3 thallium flux, FluxOR fluorescence; stronger effect = lower value; B-score at 10 µM; 340,000 compounds, 0.84% hits;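 active means B-score under library mean minus 4 SD, starting fluorescence ratio at most library mean plus 5 SD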;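 further: more negative B-score means stronger inhibition of thallium flux through KCNK3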
KCNQ1 pot: potentiates or activates the human KCNQ1 potassium channel; CHO-K1 KCNQ1, thallium flux FluxOR fluorescence; stronger effect = higher value; B-score at 10 µM; 310,000 compounds, 0.35% hits;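 active means fluorescence ratio B-score, a plate-corrected score, at least three library SD, with initial intensity B-score within 5 SD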
Target sequence (P51787 whole entry, looked up): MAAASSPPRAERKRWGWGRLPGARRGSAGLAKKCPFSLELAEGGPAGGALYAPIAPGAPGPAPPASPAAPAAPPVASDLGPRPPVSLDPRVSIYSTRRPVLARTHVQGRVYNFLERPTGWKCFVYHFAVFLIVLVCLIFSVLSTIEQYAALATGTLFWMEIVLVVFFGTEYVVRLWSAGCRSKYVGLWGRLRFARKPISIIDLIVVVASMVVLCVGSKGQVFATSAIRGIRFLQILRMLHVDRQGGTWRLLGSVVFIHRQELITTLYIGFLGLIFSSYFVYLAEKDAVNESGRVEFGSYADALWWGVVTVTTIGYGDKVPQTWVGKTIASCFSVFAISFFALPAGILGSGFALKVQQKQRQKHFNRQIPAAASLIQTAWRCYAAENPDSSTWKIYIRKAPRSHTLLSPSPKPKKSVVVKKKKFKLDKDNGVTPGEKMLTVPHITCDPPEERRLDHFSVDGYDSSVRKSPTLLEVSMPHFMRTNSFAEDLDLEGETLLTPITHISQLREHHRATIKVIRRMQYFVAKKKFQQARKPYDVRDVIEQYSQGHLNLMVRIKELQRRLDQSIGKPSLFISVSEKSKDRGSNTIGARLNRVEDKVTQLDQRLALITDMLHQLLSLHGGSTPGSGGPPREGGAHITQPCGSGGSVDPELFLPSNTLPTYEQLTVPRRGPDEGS
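assay system = CHO-K1 cells stably expressing KCNQ1 | medium = assay buffer, equal DMSO in all wells | timing = 37 °C overnight plating, 90-min dark dye load, 20-min compound pretreatment | measured by = kinetic FluxOR thallium fluorescence, 10-s 1-Hz baseline, 110-s post-stimulus read | measure = fluorescence change relative to baseline, converted to B score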
KCNK9 block: human KCNK9 channel inhibition | 310,000 compounds, 1.2% hits | B-score at 10 µM | HEK293 KCNK9, FluxOR thallium flux fluorescence; stronger effect = lower value | Q9NPC2;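 active means ratio B-score over 3 SD below the library mean, with starting fluorescence within 5 SD of its mean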;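 further: negative B-score means less thallium flux so channel inhibition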
KCNQ1 block: human KCNQ1 channel inhibition; P51787; CHO-K1 KCNQ1, FluxOR thallium flux fluorescence; stronger effect = higher value; B-score at 10 µM; 310,000 compounds, 1.3% hits;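 active means compounds whose thallium flux B-score, printed positive for inhibition, exceeds three library SD while starting fluorescence stays within three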;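 further: channel opened by potassium depolarization with thallium stimulus after 20 min compound exposure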
hERG rescue: hERG (human) protection from proarrhythmic block | CHO-hERG, FluxOR thallium flux, dofetilide IC70 present | activation (rescue from dofetilide block), less the hit threshold, % at 10 µM | 310,000 compounds, 0.51% hits | Q12809 | AID 1511;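 active means activation above the mean of controls blocked by dofetilide plus 5 SD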;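 further: thallium influx through hERG after potassium depolarization seen as dye fluorescence rise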
* marks the source's active call; other numbers are inactive results; i = inactive; x = no result given. A selection: hits, their analogues and other compounds. The true share with any hit is near 3.7%.

SMILES | Kir21 block | KCNK3 block | KCNQ1 pot | KCNK9 block | KCNQ1 block | hERG rescue
CCCC(C(=O)Nc1ccncc1)c1ccccc1 (configuration not stated) | 0.8 | i | i | i | i | -4
CCS(=O)(=O)c1ccc(O)c(NC(=O)c2cc(-c3ccccn3)nc3ccccc23)c1 | x | i | x | x | x | x
CC(=O)N1CCN(c2ccc(NC(=O)c3ccc(C)c([N+](=O)[O-])c3)cc2)CC1 | -0.1 | i | i | i | i | -7
COc1ccc(C(CC(=O)O)NC(=O)C(c2ccccc2)c2ccccc2)cc1 (configuration not stated) | -0.08 | i | i | i | i | 11*
Cc1cc(C)nc(SCc2nnc(SCC(=O)N3CCCc4ccccc43)o2)n1 | -5* | i | i | i | i | -6
CCOC(=O)c1cnn(-c2nc3c(C)cccc3s2)c1C(F)(F)F | 0.96 | i | i | -7.9* | i | -10
Cc1cc(-c2cc(-c3ccc(Cl)cc3)nc(N)c2C#N)co1 | -4.9* | i | i | i | i | -15
NC(=O)C1CCN(Cc2cccc(OCc3ccccc3)c2)CC1 | -0.37 | i | i | i | i | 0
O=C(O)CSc1nc(SCc2ccccc2Cl)nc2c1CCCC2 | -0.62 | i | i | i | i | -6
CCOC(=O)c1cnc2c(OC)cccc2c1Oc1ccccc1 | -7.9* | i | i | i | i | -7
CCCCCCCCNC(=O)/C(C#N)=C/c1ccccc1[N+](=O)[O-] | -3.2 | i | i | i | 7* | -12
O=S(=O)(c1ccc(Br)s1)N1CCN(c2ccnc3cc(Cl)ccc23)CC1 | 0.27 | i | i | i | i | -4
CCOc1cc2c(cc1/C=C/c1noc(C)c1[N+](=O)[O-])OC(C)C2 (configuration not stated) | -5.1 | i | i | i | 7* | -9
Cc1ccccc1S(=O)(=O)NC(=NCc1ccc(F)cc1)c1ccccc1 | x | -9.3* | x | x | x | x
CCN=C1S/C(=C\c2ccc(O)c(OCC)c2)C(=O)N1CC | -5.7* | i | i | i | i | -17
CCCCN(CCCC)C(=S)NC(=O)c1ccccc1Cl | 0.41 | i | 57* | i | i | 65*
Oc1c(Br)cc(Cl)cc1C=Nc1ccccc1Br | -1.3 | i | 8* | i | i | 11*
CC(C)C(NC(=O)c1ccccc1F)C(=O)NCCc1ccccn1 (configuration not stated) | -0.01 | i | i | i | i | -11
CCN(C[C@H]1N[C@@](CC)(C(=O)OC)[C@H]2C(=O)N(C)C(=O)[C@@H]12)S(=O)(=O)c1ccc(F)cc1 | x | i | x | x | x | x
CCCOc1ccc(Cc2c(Cl)nc(SC)nc2N(C)C)cc1 | -0.47 | i | i | i | i | -10
COC(=O)c1cc(NC(=O)c2cc(-c3ccc(C(F)(F)F)cc3)oc2C(F)(F)F)ccc1N1CCOCC1 | 1.7 | i | i | i | 8* | 2
Clc1ccc(N2N=C(c3cccs3)CC2c2ccco2)cc1 (configuration not stated) | 0.27 | i | i | i | 8* | -10
CCOC(=O)C1=CN(Cc2ccco2)S(=O)(=O)N(CC)C1c1ccc(F)c(Cl)c1 (configuration not stated) | x | i | x | x | x | x
O=C(CNC(=O)c1sc2ccccc2c1Cl)NCc1cccc(C(F)(F)F)c1 | -0.24 | i | i | i | i | -14
CCOC(=O)c1cnc2c(OC)cccc2c1N1CCN(c2ccccc2OC)CC1 | 0.56 | i | i | i | i | -14
SMILES | Kir21 block | KCNK3 block | KCNQ1 pot | KCNK9 block | KCNQ1 block | hERG rescue
CN(C)CCNC(=O)c1ccc(COc2ccc(Cl)cc2Cl)cc1 | -4.8* | i | i | i | i | -27
CSC1=NC(C(Cl)(Cl)Cl)N=C(c2ccccc2)N1 (configuration not stated) | -2 | i | i | i | i | 8.6*
C=C[C@]1(C)C=C2CCC3[C@](C)(CCC[C@@]3(C)C(=O)O)C2CC1 (some centres not stated) | 1.4 | i | 9* | i | i | 0
Cc1sc(NC(=O)c2ccccc2)c(C(=O)NC(C)C)c1C | -1.2 | i | i | i | i | -4
Cc1noc(C)c1COC(=O)COc1cccc2c1OC(C)(C)C2 | -5.5* | i | i | i | i | -8
COc1cccc(/C=C(/C(=O)OCC(=O)NC2CCCCCCC2)c2ccccc2)c1 | -1.1 | i | i | -9.9* | 10* | -25
CC(=O)Oc1ccc2ccccc2c1C(NC(=O)Cc1ccccc1)c1ccccc1Cl (configuration not stated) | 0 | i | i | i | i | -2
